These results are taken from ChEMBL document CHEMBL1134307, “trans-4-[4-(Methoxyphenyl)cyclohexyl]-1-arylpiperazines: a new class of potent and selective 5-HT(1A) receptor ligands as conformationally constrained analogues of 4-[3-(5-methoxy-1,2,3,4-tetrahydronaphthalen-1-yl)propyl]-1-arylpiperazines” (J Med Chem, 2001).

Broadly, the Ki is the dissociation constant of the complex between target and ligand, obtained from inhibition or displacement. A word on the Emax: it is the maximal effect, on the per cent scale that the assay sets. As usually defined, the ED50 is the dose at which the effect has come halfway, by size or by number of responders.

For experiment [1], the target named is T1, Adrenergic receptor alpha-1 (Rattus norvegicus, UniProt P15823+P23944+P43140).
T1 sequence (P15823 whole entry): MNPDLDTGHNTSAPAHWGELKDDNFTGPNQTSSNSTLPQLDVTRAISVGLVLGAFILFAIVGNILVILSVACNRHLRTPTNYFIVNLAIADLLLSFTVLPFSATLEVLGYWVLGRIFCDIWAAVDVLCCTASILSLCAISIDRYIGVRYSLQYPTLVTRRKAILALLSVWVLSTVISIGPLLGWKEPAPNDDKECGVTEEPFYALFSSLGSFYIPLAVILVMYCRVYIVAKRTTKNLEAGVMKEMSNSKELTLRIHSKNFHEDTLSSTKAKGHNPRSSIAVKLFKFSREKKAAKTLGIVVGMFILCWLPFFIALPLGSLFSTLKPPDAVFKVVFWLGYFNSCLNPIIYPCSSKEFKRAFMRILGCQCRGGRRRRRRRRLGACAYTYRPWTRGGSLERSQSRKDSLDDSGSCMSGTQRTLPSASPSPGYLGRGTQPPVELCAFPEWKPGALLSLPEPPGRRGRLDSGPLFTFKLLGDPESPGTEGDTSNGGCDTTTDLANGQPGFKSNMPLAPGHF
T1 sequence (P23944 whole entry): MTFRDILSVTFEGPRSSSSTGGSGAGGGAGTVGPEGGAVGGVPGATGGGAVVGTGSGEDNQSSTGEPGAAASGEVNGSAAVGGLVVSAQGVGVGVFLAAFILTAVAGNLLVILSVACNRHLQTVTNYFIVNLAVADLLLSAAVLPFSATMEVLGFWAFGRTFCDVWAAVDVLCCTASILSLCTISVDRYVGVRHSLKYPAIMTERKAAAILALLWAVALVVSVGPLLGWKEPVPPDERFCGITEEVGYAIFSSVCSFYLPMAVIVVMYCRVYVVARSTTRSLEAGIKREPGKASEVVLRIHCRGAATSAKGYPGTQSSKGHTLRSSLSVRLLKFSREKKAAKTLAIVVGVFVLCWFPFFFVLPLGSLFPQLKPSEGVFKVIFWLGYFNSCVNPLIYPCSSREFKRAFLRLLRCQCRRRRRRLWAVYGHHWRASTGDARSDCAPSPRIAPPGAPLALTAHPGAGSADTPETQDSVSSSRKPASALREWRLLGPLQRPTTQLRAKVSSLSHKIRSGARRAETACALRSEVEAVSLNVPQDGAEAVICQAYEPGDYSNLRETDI
T1 sequence (P43140 whole entry): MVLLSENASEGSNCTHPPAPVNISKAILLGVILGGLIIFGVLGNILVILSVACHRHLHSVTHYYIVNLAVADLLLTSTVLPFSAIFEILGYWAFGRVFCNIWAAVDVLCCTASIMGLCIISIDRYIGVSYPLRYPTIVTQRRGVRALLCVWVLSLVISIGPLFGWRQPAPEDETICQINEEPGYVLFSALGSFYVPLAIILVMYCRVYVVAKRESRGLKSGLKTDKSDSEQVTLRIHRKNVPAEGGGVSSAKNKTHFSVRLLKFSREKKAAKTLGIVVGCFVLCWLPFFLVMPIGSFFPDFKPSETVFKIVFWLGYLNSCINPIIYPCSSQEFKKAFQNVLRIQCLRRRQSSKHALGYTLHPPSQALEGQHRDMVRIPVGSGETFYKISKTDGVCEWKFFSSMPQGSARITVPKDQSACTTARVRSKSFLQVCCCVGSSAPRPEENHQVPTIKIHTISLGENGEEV
The experiment in a line: Binding affinity towards alpha-1 adrenergic receptor in rat cortical membranes. The class given is cell membranes.

In experiment [2] the target is T2, 5-hydroxytryptamine receptor 1A (Rattus norvegicus, UniProt P19327).
T2 sequence (P19327 whole entry): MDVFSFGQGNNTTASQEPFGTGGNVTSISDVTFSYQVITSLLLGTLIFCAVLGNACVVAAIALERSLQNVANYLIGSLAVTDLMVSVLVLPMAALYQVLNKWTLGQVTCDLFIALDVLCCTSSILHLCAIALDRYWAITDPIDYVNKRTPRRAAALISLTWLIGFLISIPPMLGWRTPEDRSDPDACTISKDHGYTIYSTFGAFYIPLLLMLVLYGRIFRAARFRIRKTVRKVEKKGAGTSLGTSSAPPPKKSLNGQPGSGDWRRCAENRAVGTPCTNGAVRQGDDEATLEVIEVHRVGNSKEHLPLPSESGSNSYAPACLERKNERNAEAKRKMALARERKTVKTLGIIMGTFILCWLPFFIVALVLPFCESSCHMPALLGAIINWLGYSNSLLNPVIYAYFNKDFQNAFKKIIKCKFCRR
In words: Binding was determined on 5-hydroxytryptamine 1A receptor in rat hippocampal membranes. The class given is cell membranes, Hippocampus. In outline: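 Hippocampus from male Wistar Hannover rats, homogenized in 50 mM Tris pH 7.6, washed, and preincubated 10 min at 37 °C. Ki given as mean ± SEM.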

For the next experiment, the target named is D(2) dopamine receptor (Rattus norvegicus, UniProt P61169). In words: Binding affinity towards dopamine receptor D2 in rat striatal membranes. The class given is cell membranes, Striatum, Membrane.
For experiment [3], the target named is T3, 5-hydroxytryptamine receptor 1A (Homo sapiens) (UniProt P08908).
T3 sequence (whole entry): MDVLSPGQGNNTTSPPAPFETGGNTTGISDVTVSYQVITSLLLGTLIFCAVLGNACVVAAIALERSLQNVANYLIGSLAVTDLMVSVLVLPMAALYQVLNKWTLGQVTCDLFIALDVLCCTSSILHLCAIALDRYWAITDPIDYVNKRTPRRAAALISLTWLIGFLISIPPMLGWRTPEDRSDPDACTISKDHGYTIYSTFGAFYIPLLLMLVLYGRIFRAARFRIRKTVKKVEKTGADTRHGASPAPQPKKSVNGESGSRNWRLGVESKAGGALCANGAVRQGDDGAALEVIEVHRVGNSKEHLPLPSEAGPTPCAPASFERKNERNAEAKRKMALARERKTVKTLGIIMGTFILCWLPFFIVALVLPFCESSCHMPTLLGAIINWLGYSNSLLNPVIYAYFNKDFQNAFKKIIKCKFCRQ
The experiment in a line: Maximal stimulation was expressed as percentage of the maximal 5-HT response in the [35S]GTP-gamma-S, binding assay on 5-hydroxytryptamine 1A receptor. The class given is functional. In outline: (§1)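 Membranes of HeLa cells expressing human 5-HT1A, in 20 mM HEPES, 3 mM MgCl2, 120 mM NaCl pH 7.4. Preincubated 20 min at 30 °C with 30 µM GDP and drug (0.1 nM–100 µM) or 5-HT as reference curve. [35S]GTPγS (200–250 pM) then added for 30 min at 30 °C. Nonspecific binding with 10 µM GTPγS. Curves fitted by ALLFIT to give Emax and pD2 (−log EC50).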
A general note: GTPγS resists hydrolysis and so accumulates on activated G proteins.

Experiment [4] in a line: Selectivity expressed as a ratio of affinity against Alpha 1A-Adrenoceptor to that of 5-HT1A receptor.
Experiment [5] addresses T3, 5-hydroxytryptamine receptor 1A (Homo sapiens). The experiment in a line: Potency (pD2) for the stimulation of [35S]GTP-gamma-S, binding on 5-hydroxytryptamine 1A receptor. The class given is functional. The method in brief:
as §1

A short description of experiment [6]: Selectivity expressed as a ratio of affinity against Alpha 1b-Adrenoceptor to that of 5-HT1A receptor.
Experiment [7] is described as follows: Selectivity expressed as a ratio of affinity against Alpha 1d-Adrenoceptor to that of 5-HT1A receptor.
Experiment [8] concerns the target T4, 5-hydroxytryptamine receptor 1A (Rattus norvegicus) (UniProt P19327).
T4 sequence (whole entry): T2 sequence (P19327 whole entry)
In words: Agonistic activity (induction of forepaw treading in rats)on postsynaptic 5-hydroxytryptamine 1A receptor while iv administration. The class given is functional, organism-based. The method in brief:
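Male Sprague Dawley rats (175–200 g), iv injection; vehicle DMF 20% v/v plus Tween 80 10% v/v in water, or water for the reference agonist. Rats placed singly 10–15 min beforehand, 4–8 per dose. A blind observer scored fore-paw treading in 30 s sessions every 3 min from 3 to 15 min.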

Molecules are shown by their SMILES.

D(2) dopamine receptor, sequence (P61169 whole entry): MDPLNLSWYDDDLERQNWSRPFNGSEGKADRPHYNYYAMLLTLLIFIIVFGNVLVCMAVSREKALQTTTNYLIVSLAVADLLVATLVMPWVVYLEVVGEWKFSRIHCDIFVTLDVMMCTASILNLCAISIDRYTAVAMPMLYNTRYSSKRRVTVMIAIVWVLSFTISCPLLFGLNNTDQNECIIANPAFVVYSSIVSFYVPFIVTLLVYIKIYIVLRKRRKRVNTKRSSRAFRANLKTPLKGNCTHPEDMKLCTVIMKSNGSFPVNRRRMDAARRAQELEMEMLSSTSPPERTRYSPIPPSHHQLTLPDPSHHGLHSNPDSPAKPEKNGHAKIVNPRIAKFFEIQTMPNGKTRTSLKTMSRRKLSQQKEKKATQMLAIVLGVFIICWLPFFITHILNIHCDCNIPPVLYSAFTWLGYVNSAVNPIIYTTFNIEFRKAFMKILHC

As to `COc1cccc2c1CCC/C2=C\CCN1CCN(c2ccccn2)CC1`, the inhibitory constant (Ki) was 60 nM in experiment [1], 0.31 nM in experiment [2] and 125 nM at D(2) dopamine receptor.

As for `COc1ccccc1C1CCC(N2CCN(c3ccccn3)CC2)CC1` (stereo in doubt; cis), the values for the Ki (in [1]; in experiment [2]; at D(2) dopamine receptor) were 712 nM, 480 nM and 2120 nM, respectively.

On to `COc1cccc(C2CCC(N3CCN(c4ccccc4)CC3)CC2)c1` (stereo in doubt; trans), for which the Ki was 730 nM in experiment [1], 0.026 nM in [2] and 910 nM at D(2) dopamine receptor.

With `COc1cccc(C2CCC(N3CCN(c4ccccc4OC)CC3)CC2)c1` (stereo in doubt; trans), the Emax in experiment [3] was determined as 26.5%. The Selectivity was 24 in [4], 206 in experiment [6] and 21 in experiment [7]. Besides, in experiment [5], the pD2 was 9.91.

For `COc1cccc(C2CCC(NCCOc3ccccn3)CC2)c1` (stereo in doubt), the Emax in experiment [3] was determined as 82%. For the same compound, the values for the Selectivity in experiment [4], in [6] and in experiment [7] were 53, 88 and 37, respectively. Moreover, in experiment [5], the pD2 turned out to be 7.46.

Consider `COc1ccc2c(c1)CCC(CNCCOc1ccccn1)C2` (stereo unspecified), for which the Ki is above 850 nM in [1], 59 nM in experiment [2] and above 850 nM at D(2) dopamine receptor.

`COc1cccc(C2=CCC(N3CCN(c4cccc5ccccc45)CC3)CC2)c1` (stereo unspecified): the Ki in experiment [1] is 986 nM; in experiment [2], 15 nM; at D(2) dopamine receptor, 327 nM.

With `COc1ccc2c(c1)CCC(CN1CCN(c3ccccn3)CC1)C2` (stereo unspecified), the results for the Ki (in experiment [1]; in [2]; on D(2) dopamine receptor) were 585 nM, 676 nM and above 850 nM, respectively.

In the case of `COc1cccc(C2CCC(NCCOc3ccccn3)CC2)c1` (cis isomer), the Ki is 373 nM in experiment [2] and 783 nM at D(2) dopamine receptor.

As for `COc1cccc(CCCCNCCOc2ccccn2)c1`, the figures for the Ki (in experiment [1]; in experiment [2]; on D(2) dopamine receptor) were 733 nM, 39 nM and above 850 nM, respectively.

For the compound `COc1cccc(C2CCC(N3CCN(c4ccccc4OC)CC3)CC2)c1` (stereo in doubt; cis), the Ki was found to be 1050 nM in experiment [1], 79.6 nM in experiment [2] and 668 nM on D(2) dopamine receptor.

As for `COc1cccc(C2CCC(N3CCN(c4cccc5ccccc45)CC3)CC2)c1` (trans isomer), the Ki in experiment [1] came out at 470 nM; in experiment [2] it was 0.22 nM; on D(2) dopamine receptor, 70 nM.

`COc1cccc(C2CCC(N3CCN(c4cccc5ccccc45)CC3)CC2)c1` (stereo in doubt): the Ki in experiment [1] is 5540 nM; in experiment [2], 74 nM; on D(2) dopamine receptor, 1310 nM.

As to `COc1cccc(C2=CCC(N3CCN(c4ccccc4OC)CC3)CC2)c1` (stereo unspecified), the Ki in experiment [1] was 408 nM; in experiment [2], 7.1 nM; at D(2) dopamine receptor, 2930 nM.

Regarding `COc1ccccc1C1CCC(N2CCN(c3ccccn3)CC2)CC1` (stereo in doubt; trans), the figures for the Ki (in experiment [1]; in experiment [2]; on D(2) dopamine receptor) were 303 nM, 0.2 nM and 243 nM, respectively.

`COc1cccc(C2CCC(N3CCN(c4ccccn4)CC3)CC2)c1` (trans isomer): it took a dose of 0.721 µg/kg to reach the 50% effect level in [8] (ED50). In addition, in experiment [3], the Emax worked out at 95.9%. Also, the Selectivity in [4] came out at 165; in experiment [6], 265; in experiment [7], 590. Further, in [5], the pD2 is 9.28.

Take `COc1cccc(C2=CCC(N3CCN(c4ccccc4)CC3)CC2)c1` (stereo unspecified): the Ki in experiment [1] was found to be 5160 nM; at D(2) dopamine receptor, 2190 nM.

On to `COc1ccc(C2CCC(N3CCN(c4ccccn4)CC3)CC2)cc1` (trans isomer), for which the figures for the Ki (in experiment [1]; in experiment [2]; on D(2) dopamine receptor) were 847 nM, 0.046 nM and 792 nM, respectively.

Take `COc1cccc(C2=CCC(N3CCN(c4ccccn4)CC3)CC2)c1` (stereo unspecified): the Ki in [1] is 512 nM; in experiment [2], 536 nM; at D(2) dopamine receptor, 1220 nM.

Regarding `COc1cccc2c1CCC/C2=C\CCNCCOc1ccccn1`, the Ki in [1] was above 850 nM; in experiment [2], 0.71 nM; on D(2) dopamine receptor it was above 850 nM.

Regarding `COc1ccc(C2CCC(N3CCN(c4ccccn4)CC3)CC2)cc1` (stereo in doubt), the Ki in [1] amounted to 786 nM; in [2], 94 nM; on D(2) dopamine receptor, 787 nM.

On to `CCCN(CCC)C1CCc2cccc(O)c2C1` (stereo unspecified), for which the Emax in experiment [3] was 100%.

For `COc1cccc(C2CCC(N3CCN(c4ccccn4)CC3)CC2)c1` (cis isomer), the Ki in experiment [1] was 783 nM; in experiment [2] it was 815 nM; at D(2) dopamine receptor, above 850 nM.

With `COc1cccc(C2CCC(N3CCN(c4ccccc4)CC3)CC2)c1` (stereo in doubt; cis), the values for the Ki (in [1]; in experiment [2]; on D(2) dopamine receptor) were 2250 nM, 183 nM and 2380 nM, respectively.

For the compound `COc1cccc(CCCCN2CCN(c3ccccn3)CC2)c1`, the Ki in experiment [1] was 467 nM; in [2], 23 nM; at D(2) dopamine receptor it was 750 nM.

In the case of `COc1ccc2c(c1)CC(CCN1CCN(c3ccccn3)CC1)CC2` (stereo unspecified), the Ki in experiment [1] is 117 nM; in [2], 0.16 nM; on D(2) dopamine receptor, 1730 nM.
